Ends that are not written are not given here. ABA = azidobenzoic acid, photoreactive group linked to the lysine of the peptide
Assays:
S14 thymocytes = assay: Fetal thymic organ culture; format: cell-based, mouse; conditions: S14 TCR transgenic FTOC
How it was run: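 Fetal thymi (E15) from Rag−/− β2m−/− S14 TCR transgenic mice were cultured for 7 d with peptide variants. Thymocytes were stained for CD4, CD8α and/or CD8β and analysed by flow cytometry.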

H-2K^d = H-2K^d (Mus musculus, UniProt P01902); assay: Peptide binding to H-2K^d; conditions: unpublished data
T1 thymocytes = assay: Fetal thymic organ culture; format: cell-based, mouse; conditions: high concentrations (100 μM shown in Fig. 1 D)
How it was run: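 E15 fetal thymi from T1 β2m−/− Rag−/− TCR transgenic mice were cultured 7 d without peptide or with 1 μM exogenous peptide, with 0.2 μM and 100 μM also shown for two variants. Cells were stained for CD4, CD8α and/or CD8β and read by flow cytometry.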

| Affinity for H-2K^d relative to 4P (H-2K^d) | Substance | Selecting potential in FTOC (S14 thymocytes) | Selection outcome in FTOC at high peptide concentrations (T1 thymocytes) |
| --- | --- | --- | --- |
| fivefold lower affinity than 4P | 4L: variant of SYIPSAEK(ABA)I with proline at position 4 replaced by leucine (SYILSAEK(ABA)I) | threshold ligand | – |
| – | 4A: variant of SYIPSAEK(ABA)I with proline at position 4 replaced by alanine (SYIASAEK(ABA)I) | – | could induce negative selection |
| – | 4S: variant of SYIPSAEK(ABA)I with proline at position 4 replaced by serine (SYISSAEK(ABA)I) | – | could induce negative selection |

From publication PMC2118488 (The Journal of Experimental Medicine, 2007)
